ChEMBL document CHEMBL1144209, “CYP19 (aromatase): exploring the scaffold flexibility for novel selective inhibitors” (Bioorg Med Chem, 2008)

What was measured:
[1] = molecular target: T1, Steroid 17-alpha-hydroxylase/17,20 lyase (Homo sapiens, UniProt P05093); experiment: (§1) Inhibition of human CYP17 expressed in Escherichia coli coexpressing NADPH reductase at 2 uM; settings: 2 µM
T1 sequence (P05093 whole entry): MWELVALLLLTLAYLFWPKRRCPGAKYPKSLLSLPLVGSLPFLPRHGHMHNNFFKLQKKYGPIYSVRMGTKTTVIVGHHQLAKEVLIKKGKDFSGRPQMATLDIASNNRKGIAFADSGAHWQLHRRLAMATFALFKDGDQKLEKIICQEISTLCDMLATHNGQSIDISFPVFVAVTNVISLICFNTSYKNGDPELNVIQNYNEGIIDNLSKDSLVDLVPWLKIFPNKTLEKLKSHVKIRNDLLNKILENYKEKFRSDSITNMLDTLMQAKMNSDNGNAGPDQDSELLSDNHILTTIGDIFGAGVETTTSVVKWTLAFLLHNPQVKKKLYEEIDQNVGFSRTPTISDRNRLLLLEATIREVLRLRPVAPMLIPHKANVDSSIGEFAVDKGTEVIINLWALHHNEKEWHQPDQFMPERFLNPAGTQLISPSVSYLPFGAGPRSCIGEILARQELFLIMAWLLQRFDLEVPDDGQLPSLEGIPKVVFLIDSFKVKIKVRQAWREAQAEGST
How it was run: (§2)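 Enzyme: 50,000g sediment from homogenized, fractionally centrifuged E. coli coexpressing human CYP17 and NADPH-P450 reductase. Substrate: progesterone, 25 µM. Values are means of at least three experiments, with deviations within 5%.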

Aromatase [2] = molecular target: T2, Aromatase (Homo sapiens, UniProt P11511); experiment: Inhibition of human aromatase
T2 sequence (P11511 whole entry): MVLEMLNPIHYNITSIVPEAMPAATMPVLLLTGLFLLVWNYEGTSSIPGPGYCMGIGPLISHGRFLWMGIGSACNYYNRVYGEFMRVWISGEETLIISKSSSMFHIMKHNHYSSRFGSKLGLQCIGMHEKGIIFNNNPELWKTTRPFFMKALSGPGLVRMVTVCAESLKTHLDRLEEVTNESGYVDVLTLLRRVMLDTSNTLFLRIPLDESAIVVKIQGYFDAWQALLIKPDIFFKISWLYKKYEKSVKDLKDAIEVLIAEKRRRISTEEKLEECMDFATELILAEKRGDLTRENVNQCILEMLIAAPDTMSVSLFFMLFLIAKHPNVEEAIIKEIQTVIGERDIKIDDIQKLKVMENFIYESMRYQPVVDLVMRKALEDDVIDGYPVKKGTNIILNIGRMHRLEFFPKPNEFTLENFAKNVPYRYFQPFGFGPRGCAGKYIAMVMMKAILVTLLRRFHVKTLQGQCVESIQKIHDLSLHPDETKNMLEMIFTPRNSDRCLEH

[3] = molecular target: T3, CYP17 (steroid 17-alpha-hydroxylase/17,20 lyase) (Homo sapiens, UniProt P05093); experiment: as §1; how it was run: as §2
T3 sequence (P05093 whole entry): T1 sequence (P05093 whole entry)

Aromatase [4] = molecular target: T2, Aromatase; experiment: Inhibition of human aromatase at 36 uM
How it was run: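 Aromatase source: microsomal fraction of fresh human term placenta. Substrate: [1β,2β-³H]testosterone, 500 nM. Read-out: tritiated water released on aromatization (³H₂O method). Values are means of at least three experiments, with deviations within 5%.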

| Structure (SMILES) | Activity [1] | IC50 (Aromatase [2]) | inhibition at 2 µM [3] | inhibition at 36 µM (Aromatase [4]) |
| --- | --- | --- | --- | --- |
| CC(C)(C)c1ccc(CN(Cc2ccc(-c3ccccc3)cc2)n2ccnc2)cc1 | Not Active | 2.16 µM |  |  |
| CC(C)(C)c1ccc(CN(Cc2cccc3ccccc23)n2cnnc2)cc1 |  |  | 22.4% |  |
| Cc1ccc(CC(Cc2ccc(-c3ccccc3)cc2)n2ccnc2)cc1 (stereo unspecified) |  | 1.32 µM | 32.8% |  |
| Clc1ccc(CN(Cc2ccc(-c3ccccc3)cc2)n2ccnc2)c(Cl)c1 |  | 3.65 µM | 25.8% |  |
| Cc1ccc(CN(Cc2ccc(-c3ccccc3)cc2)n2ccnc2)cc1 |  | 2.2 µM | 29.1% |  |
| Fc1ccc(CN(Cc2ccc(-c3ccccc3)cc2)n2ccnc2)cc1 |  | 0.19 µM | 13.9% |  |
| c1ccc(CC(Cc2ccc(-c3ccccc3)cc2)n2ccnc2)cc1 (stereo unspecified) |  | 0.95 µM | 17.1% |  |
| CC(C)(C)c1ccc(CN(Cc2cccs2)n2cncn2)cc1 | Not Active | 9.23 µM |  |  |
| Fc1ccc(CC(Cc2ccc(-c3ccccc3)cc2)n2ccnc2)cc1 (stereo unspecified) |  | 0.11 µM | 15.8% |  |
| Cc1ccccc1CN(Cc1ccc(-c2ccccc2)cc1)n1ccnc1 |  | 2.96 µM | 20.6% |  |
| Clc1ccc(CN(Cc2cccc3ccccc23)n2cncn2)c(Cl)c1 | Not Active |  |  | 24.9% |
| Fc1ccc(CN(Cc2ccc(-c3ccccc3)cc2)n2ccnc2)c(F)c1 | Not Active | 0.35 µM |  |  |
| COc1ccccc1CC(Cc1ccc(-c2ccccc2)cc1)n1ccnc1 (stereo unspecified) |  | 0.51 µM | 30.2% |  |
| Fc1ccccc1CC(Cc1ccc(-c2ccccc2)cc1)n1ccnc1 (stereo unspecified) | Not Active | 1.37 µM |  |  |
| C(=C\c1ccccc1)/CCN(Cc1cccc2ccccc12)n1cncn1 |  | 13 µM | 15.5% |  |
| Clc1ccc(CC(Cc2ccccc2)n2ccnc2)s1 (stereo unspecified) |  | 0.87 µM | 7.97% |  |
| C(=C\c1ccccc1)/CCN(Cc1ccc(-c2ccccc2)cc1)n1cnnc1 |  |  | 16.1% | 5.9% |
| CC(C)(C)c1ccc(CN(CC/C=C/c2ccccc2)n2cnnc2)cc1 |  |  | 19.9% | 38.3% |
| CC(C)(C)c1ccc(CN(Cc2cccs2)n2cnnc2)cc1 | Not Active |  |  | 30.7% |
| Clc1ccc(CN(Cc2ccc(-c3ccccc3)cc2)n2cnnc2)c(Cl)c1 |  |  | 13.1% |  |
| Clc1ccc(CN(Cc2cccc3ccccc23)n2cnnc2)c(Cl)c1 |  |  | 4.43% | 8.8% |
| C(=C\c1ccccc1)/CCN(Cc1ccc(-c2ccccc2)cc1)n1cncn1 |  |  | 12.4% | 31.4% |
| Clc1ccc(CN(Cc2ccccc2)n2ccnc2)s1 |  | 1.06 µM | 7.3% |  |
| Clc1ccc(CN(CC/C=C/c2ccccc2)n2cnnc2)c(Cl)c1 | Not Active |  |  | 10.6% |
| Clc1ccc(CN(Cc2ccc(-c3ccccc3)cc2)n2cncn2)c(Cl)c1 |  |  | 9.2% | 27.6% |
| CC(C)(C)c1ccc(CC(Cc2ccc(-c3ccccc3)cc2)n2ccnc2)cc1 (stereo unspecified) | Not Active | 1 µM |  |  |
| CC(C)(C)c1ccc(CN(Cc2cccc3ccccc23)n2ccnc2)cc1 |  | 4.59 µM | 13% |  |

| Structure (SMILES) | Activity [1] | IC50 (Aromatase [2]) | inhibition at 2 µM [3] | inhibition at 36 µM (Aromatase [4]) |
| --- | --- | --- | --- | --- |
| c1ccc(CN(Cc2ccc(-c3ccccc3)cc2)n2ccnc2)cc1 | Not Active | 1.2 µM |  |  |
| COc1ccc(CC(Cc2ccc(-c3ccccc3)cc2)n2ccnc2)cc1 (stereo unspecified) |  | 1.68 µM | 38.8% |  |
| Clc1ccc(CN(Cc2cccc3ccccc23)n2ccnc2)c(Cl)c1 |  | 4 µM | 11.3% |  |
| CC(C)(C)c1ccc(CN(Cc2cccc3ccccc23)n2cncn2)cc1 |  |  | 3.13% | 14.6% |
| CC(C)(C)c1ccc(CN(Cc2ccc(-c3ccccc3)cc2)n2cncn2)cc1 |  |  | 6.03% | 19.8% |
| Clc1ccc(CN(CC/C=C/c2ccccc2)n2cncn2)c(Cl)c1 |  | 17.1 µM | 21.1% |  |
| CC(C)(C)c1ccc(CN(Cc2ccc(Cl)cc2Cl)n2ccnc2)cc1 |  | 1.52 µM | 43.3% |  |
| Clc1ccc(CN(Cc2ccc(-c3ccccc3)cc2)n2ccnc2)s1 |  | 1.04 µM | 23.6% |  |
| Clc1ccc(CC(Cc2ccc(-c3ccccc3)cc2)n2ccnc2)s1 (stereo unspecified) |  | 1.07 µM | 25.7% |  |
| COc1ccc(CN(Cc2ccc(-c3ccccc3)cc2)n2ccnc2)cc1 |  | 1.53 µM | 21.7% |  |
| C(=C\c1ccccc1)/CCN(Cc1cccc2ccccc12)n1cnnc1 |  |  | 6.1% | 14.8% |
| Clc1ccc(CN(Cc2cccc3ccsc23)n2ccnc2)c(Cl)c1 |  | 2.49 µM | 4.07% |  |
| Clc1ccc(CN(Cc2ccc(Cl)s2)n2ccnc2)c(Cl)c1 |  | 0.32 µM | 56.2% |  |
| Fc1ccc(CC(Cc2ccc(-c3ccccc3)cc2)n2ccnc2)c(F)c1 (stereo unspecified) |  | 0.26 µM | 17.7% |  |
| CC(C)(C)c1ccc(CN(Cc2ccc(-c3ccccc3)cc2)n2cnnc2)cc1 |  |  | 15.9% | 8.8% |
| Clc1ccc(CN(Cc2ccc(-c3ccccc3)cc2)n2ccnc2)cc1 |  | 1.18 µM | 13.6% |  |
| CC(C)(C)c1ccc(CN(Cc2cccs2)n2ccnc2)cc1 |  | 0.58 µM | 10.7% |  |
| CC(C)(C)c1ccc(CN(Cc2ccc(Cl)cc2Cl)n2cnnc2)cc1 |  |  | 4% | 3.3% |
| CC(C)(C)c1ccc(CN(CC/C=C/c2ccccc2)n2cncn2)cc1 |  | 5.06 µM | 12.4% |  |
| Clc1ccc(CC(Cc2ccc(-c3ccccc3)cc2)n2ccnc2)c(Cl)c1 (stereo unspecified) |  | 1.24 µM | 18.2% |  |
| CC(C)(C)c1ccc(CN(Cc2ccc(Cl)cc2Cl)n2cncn2)cc1 |  |  | 3.33% | 36% |
| COc1ccccc1CN(Cc1ccc(-c2ccccc2)cc1)n1ccnc1 |  | 1.51 µM | 42.9% |  |
| Fc1ccccc1CN(Cc1ccc(-c2ccccc2)cc1)n1ccnc1 | Not Active | 0.46 µM |  |  |
| Clc1ccccc1CC(Cc1ccc(-c2ccccc2)cc1)n1ccnc1 (stereo unspecified) |  | 1.09 µM | 22.6% |  |
| Cc1ccccc1CC(Cc1ccc(-c2ccccc2)cc1)n1ccnc1 (stereo unspecified) |  | 1.04 µM | 25% |  |
| c1ccc(CN(Cc2cccc3ccsc23)n2ccnc2)cc1 |  | 9.96 µM | 5.25% |  |
| Clc1ccccc1CN(Cc1ccc(-c2ccccc2)cc1)n1ccnc1 |  | 0.3 µM | 29.4% |  |
